The values that follow come from ChEMBL document CHEMBL1129987, “Structure-based design of nonpeptidic HIV protease inhibitors: the sulfonamide-substituted cyclooctylpyramones” (J Med Chem, 1997).

A short description of data set [1]: Maximum time taken by the drug to reach peak concentration after peroral administration of 10 mg/kg of drug male in male Beagle dogs. It is filed as ADME, organism-based, Canis lupus familiaris. To be noted: dog, in vivo, po. The arrangement: dose 10 mg/kg, route oral. In short, it runs like this:
(§1)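 Male beagle dogs received a 10 mg/kg oral dose. tmax is reported as a range. Bioavailability was calculated as %F = (AUCpo/AUCiv) × (doseiv/dosepo) against a separate iv study. Values are mean ± SD, n = 3.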

Data set [2] is described as follows: Total plasma clearance value was obtained after intravenous administration of 4.9 mg/kg of drug in male Beagle dogs. It counts as ADME, organism-based, Canis lupus familiaris. The arrangement: dose 4.9 mg/kg, route intravenous. To be noted: dog.
The subject of data set [3] is Human immunodeficiency virus 1. Kind of data set: Antiviral activity in HIV-1 infected H9 cells. It counts as functional. The note with it: Human immunodeficiency virus 1, H9; read-out: ED50 (the source's name). The method, boiled down:
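H9 cells infected with HIV-1 IIIB at MOI about 0.005, spun down (200g, 10 min), resuspended at 8 × 10^5 cells/mL in RPMI Complete and mixed with compound; final DMSO 0.1%, triplicate per concentration. After 5 days at 37 °C in 5% CO2, supernatant p24 antigen was measured by ELISA. ED50 is the drug amount that reduces p24 by 50% versus DMSO drug-free controls.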

The nature of data set [4]: Half-life was measured after intravenous administration of 2.5 mg/kg of drug in male Dawley rats. It is filed as ADME, organism-based. The arrangement: dose 2.5 mg/kg, route intravenous. To be noted: Sprague-Dawley, rat, in vivo.
Data set [5] in a line: Oral bioavailability in rat (Sprague-Dawley) (male) (dose 5.1 mg/kg p.o.). It is filed as ADME, organism-based. To be noted: in vivo.
A short description of data set [6]: Oral bioavailability in dog (Beagle) (male) (dose 10 mg/kg p.o.). It is filed as ADME, organism-based, Canis lupus familiaris. The note with it: in vivo. The method, boiled down: as §1
Data set [7] in a line: Maximum concentration was measured after peroral administration of 5.1 mg/kg of drug in male Dawley rats. It counts as ADME, organism-based. The arrangement: dose 5.1 mg/kg, route oral. To be noted: Sprague-Dawley, rat, in vivo, po.
Data set [8] can be described thus: Apparent volume of distribution was obtained after intravenous administration of 4.9 mg/kg of drug in male Beagle dogs. It is filed as ADME, organism-based, Canis lupus familiaris. The arrangement: dose 4.9 mg/kg, route intravenous. The note with it: dog, in vivo, read-out: Vss.
The nature of data set [9]: Total plasma clearance value was obtained after intravenous administration of 2.5 mg/kg of drug in male Dawley rats. The note with it: Sprague-Dawley, rat. It is filed as ADME, organism-based. The arrangement: dose 2.5 mg/kg, route intravenous.
A short description of data set [10]: Maximum time taken by the drug to reach peak concentration after peroral administration of 5.1 mg/kg of drug male in Dawley rats. The arrangement: dose 5.1 mg/kg, route oral. The note with it: Sprague-Dawley, rat, in vivo, po. It is filed as ADME, organism-based.
Data set [11] in a line: Half-life was measured after intravenous administration of 4.9 mg/kg of drug in male Beagle dogs. It counts as ADME, organism-based, Canis lupus familiaris. The arrangement: dose 4.9 mg/kg, route intravenous. To be noted: dog, in vivo.
A short description of data set [12]: Median cell culture toxic dose was evaluated against H9 cell line. It is filed as ADME, cell-based. The note with it: human, H9 cells; read-out: CCTD50.
Data set [13] in a line: Half-life was measured after intravenous administration of 5.1 mg/kg of drug in male Dawley rats. The arrangement: dose 5.1 mg/kg, route intravenous. The note with it: Sprague-Dawley, rat, in vivo. It is filed as ADME, organism-based.
A short description of data set [14]: Maximum concentration was measured after peroral administration of 5.0 mg/kg of drug in male Dawley rats. It is filed as ADME, organism-based. To be noted: Sprague-Dawley, rat, in vivo, po. The arrangement: dose 5 mg/kg, route oral.
The nature of data set [15]: Maximum time taken by the drug to reach peak concentration after peroral administration of 5.0 mg/kg of drug in male Dawley rats. It is filed as ADME, organism-based. The arrangement: dose 5 mg/kg, route oral. To be noted: Sprague-Dawley, rat, in vivo, po.
Data set [16] in a line: Apparent volume of distribution was obtained after intravenous administration of 5.1 mg/kg of drug in male Dawley rats. The arrangement: dose 5.1 mg/kg, route intravenous. It counts as ADME, organism-based. To be noted: Sprague-Dawley, rat, in vivo, read-out: Vss.
A short description of data set [17]: Oral bioavailability in rat (Sprague-Dawley) (male) (dose 5 mg/kg). It is filed as ADME, organism-based. The note with it: in vivo.
Data set [18] in a line: Total plasma clearance value was obtained after intravenous administration of 5.1 mg/kg of drug in male Dawley rats. It counts as ADME, organism-based. The arrangement: dose 5.1 mg/kg, route intravenous. The note with it: Sprague-Dawley, rat.
Data set [19] deals with Human immunodeficiency virus type 1 protease (Human immunodeficiency virus 1) (UniProt Q72874). Description: Percentage inhibition against HIV-1 protease at 1 uM concentration of drug.
Data set [20] can be described thus: Total plasma clearance value was obtained after intravenous administration of […] mg/kg of drug in male Dawley rats. It counts as ADME, organism-based. To be noted: male, Sprague-Dawley, rat, plasma, 2.8 mg/kg.
A short description of data set [21]: Half-life was measured after intravenous administration of […] mg/kg of drug in male Dawley rats. To be noted: male, Sprague-Dawley, rat, in vivo, 2.8 mg/kg. It counts as ADME, organism-based.
Data set [22] is described as follows: Apparent volume of distribution was obtained after intravenous administration of 2.8 mg/kg of drug in male Dawley rats. The arrangement: dose 2.8 mg/kg, route intravenous. It is filed as ADME, organism-based. To be noted: male, Sprague-Dawley, rat, in vivo, read-out: Vss.
Data set [23] deals with Human immunodeficiency virus type 1 protease (Human immunodeficiency virus 1, UniProt Q72874). Kind of data set: Binding affinity against HIV-1 protease.
Data set [24] can be described thus: Maximum time taken by the drug to reach peak concentration after peroral administration of 5.1 mg/kg of drug in male Dawley rats. It is filed as ADME, organism-based. The arrangement: dose 5.1 mg/kg, route oral. The note with it: Sprague-Dawley, rat, in vivo, po.

Structures are written as SMILES.

For orientation: Tmax means the time from dosing to the highest level. In general, clearance refers to the volume of plasma or blood freed of the substance per unit of time. A word on the half-life: it is the time in which the quantity being followed falls by half. In general, bioavailability refers to dose-corrected exposure relative to a reference, in per cent. Broadly, the Cmax is the maximum level reached in the sampled fluid or tissue. Regarding `N#Cc1ccc(S(=O)(=O)Nc2cccc(C(c3c(O)c4c(oc3=O)CCCCCC4)C3CC3)c2)cc1` (stereo not given), the Tmax in data set [1] is 0.5 h; in [10], 0.25 h. The figures for the clearance in [2] and in [9] were 0.733 mL/min/kg and 1.25 mL/min/kg, respectively. For the same compound, the EC50 in data set [3] turned out to be 1300 nM. For the same compound, the results for the half-life in data set [4] and in data set [11] were 3 h and 6.3 h, respectively. Also, the bioavailability in data set [5] turned out to be 42%; in [6] it was 77%. For the same compound, in data set [7], the Cmax was 24 µM. The Vd in data set [8] was 0.085 L/kg. The CC50 in [12] was 90000 nM.
With `N#Cc1ccc(S(=O)(=O)Nc2cccc([C@@H](c3c(O)oc4c(c3=O)CCCCCC4)C3CC3)c2)cc1`, the half-life in data set [13] was 6.2 h. This compound also came in with a Cmax in [14] of 19 µM. For the same compound, the EC50 in [3] worked out at 1200 nM. Moreover, the Tmax in [15] is 0.5 h. For the same compound, in data set [16], the Vd is 0.12 L/kg. Also, the bioavailability in data set [17] is 42%. Besides, the CC50 in data set [12] is more than 30000 nM. Moreover, the clearance in data set [18] was 0.817 mL/min/kg.
As usually defined, the inhibition is the percentage by which the read-out fell short of the control. `O=c1c2c(oc(O)c1C(c1cccc(N(S(=O)(=O)c3ccccc3)S(=O)(=O)c3ccccc3)c1)C1CC1)CCCCCC2` (stereo not given): the inhibition in data set [19] worked out at 10%.
A word on the Ki: it is a measure of affinity in units of concentration, obtained from inhibition or displacement. With `O=c1c2c(oc(O)c1[C@H](c1cccc(NS(=O)(=O)c3ccc(F)cc3)c1)C1CC1)CCCCCC2`, in data set [20], the clearance is 1.92 mL/min/kg. This compound also had a half-life in data set [21] of 2.2 h. Also, the EC50 in data set [3] was 800 nM. Besides, the Vd in [22] was determined as 0.13 L/kg. The bioavailability in data set [5] turned out to be 58%. Further, in data set [7], the Cmax was determined as 10 µM. For the same compound, in [23], the Ki came to 1.4 nM. The Tmax in [24] is 0.25 h. Moreover, in data set [12], the CC50 is more than 30000 nM.
Turning to `O=c1c2c(oc(O)c1C(c1cccc(NS(=O)(=O)c3cccc4cccnc34)c1)C1CC1)CCCCCC2` (stereo not given), in data set [3], the EC50 came to 1400 nM. Also, in data set [23], the Ki was determined as 1.9 nM. For the same compound, the CC50 in data set [12] was 82000 nM.
On to `O=c1c2c(oc(O)c1C(c1cccc(NS(=O)(=O)c3cc(Cl)cc(Cl)c3)c1)C1CC1)CCCCCC2` (stereo not given), for which the EC50 in data set [3] is more than 10000 nM. Besides, the affinity in [23] corresponds to a Ki of 6.9 nM. The CC50 in data set [12] was more than 30000 nM.
In the case of `O=c1c2c(oc(O)c1C(c1cccc(NS(=O)(=O)c3ccc(C(F)(F)F)cc3)c1)C1CC1)CCCCCC2` (stereo not given), the EC50 in data set [3] was found to be 6400 nM. Further, the affinity in data set [23], expressed as Ki, was 6.2 nM. The CC50 in data set [12] is more than 30000 nM.
For `CCCCC(c1cccc(NS(=O)(=O)c2ccc(C#N)cc2)c1)c1c(O)c2c(oc1=O)CCCCCC2` (stereo not given), the EC50 in [3] is 7600 nM. This compound also had a Ki in [23] of 2.1 nM. For the same compound, the CC50 in data set [12] is more than 30000 nM.
For `CC(C)C(c1cccc(NS(=O)(=O)c2ccc(F)cc2)c1)c1c(O)c2c(oc1=O)CCCCCC2` (stereo not given), the EC50 in data set [3] was more than 10000 nM. Affinity in data set [23] was put at a Ki of 11 nM. Also, the CC50 in data set [12] is more than 30000 nM.
